Fewer inactive variants are shown than the library holds.
B1: tRNA (parent)
chain: GUUCCGUUGGCGUAAUGGUAACGCGUCUCCCUCCUAAGGAGAAGACUGCGGGUUCGAGUCCCGUACGGAACG

Variants of: B1
Test: yeast fitness relative to wild type (ratio to wild type); higher = fitter; tRNA-Arg(CCU), competitive growth, 37 C, YPD
Summary of the method: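 Changes in genotype frequencies gave Darwinian fitness relative to wild type. Frequencies were read by 100-nucleotide paired-end sequencing of gene amplicons before and after pooled Saccharomyces cerevisiae strains, carrying tRNA-Arg(CCU) gene variants at the native locus, were competed in YPD at 37°C for 24 hours in six replicates. A genotype was kept only with ≥ 100 starting reads, and estimates < 0.5 were set to 0.5.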

Variant | yeast fitness
GUUCCGUUGGCGUAAUGGUUACGCGUCUCCCUCCUAUGGACAAGAGUGCGGGUUCGAGUCCCGUACGGAACG [A20U A37U G41C C46G] | ≤ 0.5
GUUCCGUUGGCGUAAUGGUUACGCGUGUACCUCCUAAGGAGAAGACUGCGGGUUCGAGUCCCGUGCGGAACG [A20U C27G C29A A65G] | ≤ 0.5
GUUCCGUUGGCGUAAUGGUUACGCGUCUCCCUCCUUAGGAGAAGACUGCGGGUUCGAGUCCCGUACGGAACG [A20U A36U] | 0.639
GUUCCGUUGGCGUAAUGGUUACGCGUCUCUGUCCUAAGGAGAGAACAGGGGGUUCGAGUCCCGUACGGAACG [A20U C30U C31G A43G G44A U47A C49G] | 0.595
GUUCCGUUGGCGUAAUGGUUACGCGUCUCACUCCUAAGGAGAAGACUGCGGGUUCGAGUCCCGUACGGAACG [A20U C30A] | 0.795
GUUCCGUUGGCGUAAUGGUUACGUGUCUCCCUCCUAAGGAGUAGAAUGCGGGUUUGAGUCGCGUACGGAACG [A20U C24U A42U C46A C55U C61G] | 0.518
GUUCCGUUGGCGUAAUGGUUACGCGUCUCCCUCCUACCGAGAAGACUGCGGGUUCGAGUCCCGUACGGAACG [A20U A37C G38C] | ≤ 0.5
GUUCCGUUGGCGUAAUGGUUAUGCGUCUCCCUCCUAAGGAGAAGACAGCGGGUUCGAGUCCCGUACGGAACG [A20U C22U U47A] | ≤ 0.5
GUUCCGUUGGCGUAAUGGUUACGCGUCUCCGUCCUAAGGCGAAGACUGCGGGUUCGAGUCCCGUACGGAACG [A20U C31G A40C] | ≤ 0.5
GUUCCGUUGGCGUAAUGGUUAGGCGUCUCCCUCCUAAGGAGAAGCCUGCGGGUUCGAGCCCCGUACGGAACG [A20U C22G A45C U59C] | 0.651
GUUCCGUUGGCGUAAUGGUUACGCGUCUGCCUCCUAAGGAGAUGACUGCGGGUUCGAGUCCCGUACGGAACG [A20U C29G A43U] | 0.612
GUUCCGUUGGCGUAAUGGUUACGCGUCUUCCUCCUAAGGAGGAGACUGGGGGUUAGAGUCCCGUACGGAACG [A20U C29U A42G C49G C55A] | ≤ 0.5
GUUCCGUUGGCGUAAUGGUUACGCGUCUACCUCCUAAGGAGAAGACUGCGGGUUCGAGUCCCGUACGGAACG [A20U C29A] | 0.797
GUUCCGUUGGCGUAAUGGUUACGCGUCUCCCUCCUAGGGAGAAGACUGCGGGUUCGAGUCCCGUACGGAACG [A20U A37G] | 0.892
GUUCCGUUGGCGUAAUGGUUACGCGUCUCCCUCCUAAGGAGUAGGCUGCGGGUUCGAGUCCCGUACGGAACG [A20U A42U A45G] | 0.532
GUUCCGUUGGCGUAAUGGUUACGCGUCUAACUCCUAAGGAGAAGACUGCGGGUUCGAGUCCCGUACGGAACG [A20U C29A C30A] | ≤ 0.5
GUUCCGUUGGCGUAAUGGUUAGACGUCUCCCUCCUAAGGAGAUGACUGCAGGUUCGAGUCCCGUACGGAACG [A20U C22G G23A A43U G50A] | ≤ 0.5
GUUCCGUUGGCGUAAUGGUUACGCGUCUCCCUCCUAAGGAGAAGACUGCGGGUUCGAGUCCCGUACGGAGCG [A20U A70G] | 0.918
GUUCCGUUGGCGUAAUGGUUAAGCGUCUCCCUCCUAAGGAGAAGACUGCGGGUUCGAGUCAGGUACGAAACG [A20U C22A C61A C62G G68A] | ≤ 0.5

Variant | yeast fitness
GUUCCGUUGGCGUAAUGGUUACGAGUCUCCCUCCUAAGGAGAAGACUGCGCGUUCGAGUCCCGUACGGAACG [A20U C24A G51C] | ≤ 0.5
GUUCCGUUGGCGUAAUGGUUACGCGUCUUCCUCCUAAGGAGAAGACUGGGGGUUAGAGUCCCGUACGCAACG [A20U C29U C49G C55A G68C] | ≤ 0.5
GUUCCGUUGGCGUAAUGGUUACGCGUCUCCCUCCUAAGGAGAGGACUGCGAGUUCGAGUCCCGUACGGCACG [A20U A43G G51A A69C] | ≤ 0.5
GUUCCGUUGGCGUAAUGGUUACGCGUCUCCCUCCUGAGGAGAAGACUGCGGGUUCGAGUCCCGUACGAAACG [A20U A36G G68A] | 0.574
GUUCCGUUGGCGUAAUGGUUACGCGUCUCCCUCCUAAGGAGAAGUCUGCGGGUUCGAGUCCCGUACGGUACG [A20U A45U A69U] | 0.726
GUUCCGUUGGCGUAAUGGUUACGCGUCUCCCUCCUGAGGAGAAGACUCCGGGUUCGAGUCCCGUACCGAACG [A20U A36G G48C G67C] | ≤ 0.5
GUUCCGUUGGCGUAAUGGUUACGCGUCUCCAUCCUAAGGAGAAGACUGCGGAUUCGAGUCCCGUAUGGAACG [A20U C31A G52A C66U] | 0.527
GUUCCGUUGGCGUAAUGGUUACGCGUCUCUCUCCUAAGGAGAAGACUGCGGGUUCGGGUCCCGUUCGGAACG [A20U C30U A57G A65U] | ≤ 0.5
GUUCCGUUGGCGUAAUGGUUACGCGUGUUCCUCCUAAGGAGAAGACUGCGGGUUCGAGUCCCGUACGGAACG [A20U C27G C29U] | ≤ 0.5
GUUCCGUUGGCGUAAUGGUUACGCGUCUCUCUCGUAAGGAGAAGACUGCGGGCUCGUGUCCCGUACCGAACG [A20U C30U C34G U53C A57U G67C] | ≤ 0.5
GUUCCGUUGGCGUAAUGGUUAGGCGUCUCCCUCCUAAGGGGAAGACUGCCCGUUCAAGUCCCGUACGGAACG [A20U C22G A40G G50C G51C G56A] | ≤ 0.5
GUUCCGUUGGCGUAAUGGUUACGCGUCUCUCUCCGUAGGAGAAGACUGCGGGUUCGAGUCCCGUACGGAACG [A20U C30U U35G A36U] | ≤ 0.5
GUUCCGUUGGCGUAAUGGUUACGCGUCUUCCUCCUAAGGAGAAGACUGGGGGUUAGAGUCCCGUAUGGAACG [A20U C29U C49G C55A C66U] | ≤ 0.5
GUUCCGUUGGCGUAAUGGUUAUGCGUCUCCCUCCUAAGGAGAAGACUGCGGGUUCGAGUCCCGUACGGAACG [A20U C22U] | 0.716
GUUCCGUUGGCGUAAUGGUUACGCGUCUAACUCCUAAGGAGAAGACUGCGGGGUCGAGUCCGGUACGGAACG [A20U C29A C30A U53G C62G] | ≤ 0.5
GUUCCGUUGGCGUAAUGGUUACGCGUGUACCUCCUAAGGAGAAGACUGCGGGUUCGAAUCCCGUACGGAACG [A20U C27G C29A G58A] | ≤ 0.5
GUUCCGUUGGCGUAAUGGUUACGUGUCUCCCUCCUAAGGAGAAGACUGCGGGUUCGAGUCCCGUACGGAACG [A20U C24U] | 0.841
GUUCCGUUGGCGUAAUGGUUACGCGUCUCCCUCCUAAGGGGAAGACUGCGGGUUCGAGUCCCGUACGGAACG [A20U A40G] | 0.903
GUUCCGUUGGCGUAAUGGUUACGCGUCUCCCUCCUAAGGUGAACACUGCGGGGUCGAGUCCCGUACGGAACG [A20U A40U G44C U53G] | ≤ 0.5

— the RNAGym collection of RNA variant scans (doi:10.1126/science.aae0568)
